Source: ChEMBL document CHEMBL1122173, “Effects of conformationally restricted 4-piperazinyl-10H-thienobenzodiazepine neuroleptics on central dopaminergic and cholinergic systems” (J Med Chem, 1982)

Columns and labels:
[1] = test system: Mus musculus; assay: Tested for physostigmine lethality at a dose of 20 mg/kg after oral administration in mice; type: functional
How it was run: (§1)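 Groups of 10 CFW mice (19-26 g) given test compound in distilled water or 0.5% carboxymethylcellulose 1 h (0.5 h for hyoscine) before physostigmine 1 mg/kg ip. Tremor or death scored at 10, 20 and 60 min after physostigmine (dead at 10 min = 4, dead later = 3, marked tremor = 2, slight tremor = 1, no effect = 0). Value is percent reduction in group score versus control group.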

[2] = test system: Mus musculus; assay: Tested for physostigmine lethality at a dose of 10 mg/kg after oral administration in mice; type: functional; how it was run: as §1
[3] = target: Muscarinic acetylcholine receptor; assay: Displacement of [3H]QNB from Muscarinic acetylcholine receptor of rat brain membrane
[4] = test system: Mus musculus; assay: Tested for physostigmine lethality at a dose of 5 mg/kg after oral administration in mice; type: functional; how it was run: as §1
[5] = test system: Mus musculus; assay: Tested for physostigmine lethality at a dose of 50 mg/kg after oral administration in mice; type: functional; how it was run: as §1
[6] = test system: Mus musculus; assay: Tested for physostigmine lethality at a dose of 2.5 mg/kg after oral administration in mice; type: functional; how it was run: as §1
[7] = test system: Mus musculus; assay: Tested for physostigmine lethality at a dose of 8 mg/kg after oral administration in mice; type: functional; how it was run: as §1
[8] = test system: Mus musculus; assay: Tested for physostigmine lethality at a dose of 12 mg/kg after oral administration in mice; type: functional; how it was run: as §1
[9] = test system: Mus musculus; assay: Tested for physostigmine lethality at a dose of 25 mg/kg after oral administration in mice; type: functional; how it was run: as §1
[10] = test system: Mus musculus; assay: Tested for physostigmine lethality at a dose of 15 mg/kg after oral administration in mice; type: functional; how it was run: as §1

| Structure (SMILES) | Protection [2] [%] | IC50 [3] [nM] | Protection [4] [%] | other results |
| --- | --- | --- | --- | --- |
| CCc1cc2c(s1)Nc1ccc(F)cc1N=C2N1CCN(C)C(C)C1 (configuration not stated) | 17 | 97 | – | Protection [1]: 42% |
| O=C(CCCN1CCC(O)(c2ccc(Cl)cc2)CC1)c1ccc(F)cc1 [HALOPERIDOL] | – | – | 0 | – |
| CCc1cc2c(s1)Nc1ccc(F)cc1N=C2N1CC(C)N(C)C(C)C1 (configuration not stated) | – | 258 | – | Protection [5]: 24% |
| CCc1c(C)sc2c1C(N1CCN(C)CC1)=Nc1cc(F)ccc1N2 | 75 | 26 | 60 | Protection [1]: 53% |
| Cc1sc2c(c1C(C)C)C(N1CCN(C)CC1)=Nc1cc(F)ccc1N2 | – | 64 | – | Protection [5]: 35% |
| Cc1csc2c1C(N1CCN(C)CC1)=Nc1cc(F)ccc1N2 | 67 | 101 | 65 | Protection [6]: 5% |
| CCc1cc2c(s1)Nc1ccc(F)cc1N=C2N1CCN(C)CC1 | 33 | 116 | – | Protection [7]: 18%; Protection [8]: 75% |
| CN1CCN(C2=Nc3cc(F)ccc3Nc3sc4c(c32)CCCC4)CC1 | 46 | 34 | 46 | Protection [9]: 71% |
| CCc1cc2c(s1)Nc1ccc(F)cc1N=C2N1CC(C)N(C)CC1C (configuration not stated) | – | 247 | – | – |
| CC(C)c1csc2c1C(N1CCN(C)CC1)=Nc1cc(F)ccc1N2 | – | 26 | – | Protection [5]: 35% |
| Cc1cc2c(s1)Nc1ccc(F)cc1N=C2N1CCN(C)CC1 [FLUMEZAPINE] | 75 | 74 | 64 | Protection [6]: 50% |
| CN1CCN(C2=Nc3cc(F)ccc3Nc3sccc32)CC1 | – | 574 | – | – |
| CN1CCN(C2=Nc3cc(Cl)ccc3Nc3ccccc32)CC1 [CLOZAPINE] | – | – | – | Protection [10]: 53% |
| Cc1sc2c(c1C)C(N1CCN(C)CC1)=Nc1cc(F)ccc1N2 | 74 | 9 | 33 | Protection [6]: 5% |
